From ChEMBL document CHEMBL1125370, “Cardiotonic agents. Synthesis and cardiovascular properties of novel 2-arylbenzimidazoles and azabenzimidazoles” (J Med Chem, 1992)
Active and inactive are the calls of the source. The rule behind the calls is not given here.

Assays:
Cavia porcellus [1] = species: Cavia porcellus; test: The compound was tested in vitro for inotropic activity in isolated left atria from guinea pig;No effect at a maximal concentration of 50 uM,; format: functional
Summary of the method: (§1)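 Isolated left atria preparation. Tension max is the maximal increase in developed tension. […] EC50 was not calculated when tension max was below 250 mg. Bracketed values give the maximal concentration used, and no effect was recorded up to that concentration. Values are means ± SEM.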

Cavia porcellus [2] = species: Cavia porcellus; test: The compound was tested in vitro for inotropic activity expressed as the maximal increase in developed tension. in isolated left atria from guinea pig;No effect at a maximal concentration of 50 uM; format: functional
Summary of the method: (§2)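 Isolated left atria preparation. Tension max is the maximal increase in developed tension. Bracketed values give the maximal concentration used, and no effect was recorded up to that concentration. Values are means ± SEM.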

Canis familiaris [3] = test: In vivo hypotension in anesthetized dog, expressed as the dose of the drug producing a 25% decrease in diastolic arterial pressure (DAP) from control value.; format: functional; conditions: Canis lupus familiaris, Artery
Canis familiaris [4] = test: In vivo contractility in anesthetized dog expressed as dose which produced a 50% increase in dP/dt max from the control value; format: functional, Canis lupus familiaris
Cavia porcellus [5] = species: Cavia porcellus; test: The compound was tested in vitro for inotropic activity expressed as the maximal increase in developed tension. in isolated left atria from guinea pig,No effect at a maximal concentration of 20 uM; format: functional; summary of the method: as §1
Cavia porcellus [6] = species: Cavia porcellus; test: The compound was tested in vitro for inotropic activity in isolated left atria from guinea pig. No effect at a maximal concentration of 20 uM,; format: functional; summary of the method: as §1
Cavia porcellus [7] = species: Cavia porcellus; test: In vitro inotropic activity in isolated left atria from guinea pig.; format: functional; summary of the method: as §2
Cavia porcellus [8] = species: Cavia porcellus; test: In vitro inotropic activity expressed as the maximal increase in developed tension in isolated left atria from guinea pig.; format: functional; summary of the method: as §2
Cavia porcellus [9] = species: Cavia porcellus; test: The compound was tested in vitro for chronotropic activity in isolated right atria from guinea pig;No effect at a maximal concentration of 50 uM; format: functional
Summary of the method: (§3)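 Isolated right atria, chronotropic read-out. Rate max is the maximal increase in rate, in beat/min. It comes from three to six experiments and was not calculated when rate max was below 30 beat/min. Bracketed values give the maximal concentration used. Means ± SEM.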

Canis familiaris [10] = test: In vivo hypotension in anesthetized dog expressed as the dose of the drug producing a 25% decrease in DAP from control valueNo effect at a maximal concentration of 50 uM; format: functional; conditions: Canis lupus familiaris
Canis familiaris [11] = test: In vivo contractility in anesthetized dog expressed as dose which produced a 50% increase in dP/dt max from the control value.; format: functional; conditions: Canis lupus familiaris
Canis familiaris [12] = test: In vivo contractility in conscious dog expressed as dose which produced a 50% increase in dP/dt max from the control value;No effect up to 1 mg/kg; format: functional, organism-based; design: dose 1 mg/kg; conditions: Canis lupus familiaris
Summary of the method: (§4)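 Male beagles (12–15 kg) carried a Königsberg transducer implanted in the left ventricle to record dP/dt max and arterial pressure. Drug or placebo was given by gastric tube as a 1% gum arabic suspension. Effects were followed for 5 h.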

Canis familiaris [13] = test: In vivo contractility in conscious dog expressed as dose which produced a 50% increase in dP/dt max from the control value; format: functional; conditions: Canis lupus familiaris; summary of the method: as §4
Cavia porcellus [14] = species: Cavia porcellus; test: The compound was tested in vitro for chronotropic activity in isolated right atria from guinea pig; format: functional; summary of the method: as §3
Cavia porcellus [15] = species: Cavia porcellus; test: The compound was tested in vitro for chronotropic activity expressed as the maximal increase in beat/min in isolated right atria from guinea pig

EC50 (Cavia porcellus [7]) [µM]	EC50 (Cavia porcellus [14]) [µM]	Compound	ED25 (Canis familiaris [3]) [mg/kg]	Ionotropic activity (Cavia porcellus [8]) [mg]	ED50 (Canis familiaris [11]) [mg/kg]	ED50 (Canis familiaris [13]) [mg/kg]	Rate max (Cavia porcellus [15]) [beats min-1]	further results
–	–	Cc1cc2[nH]c(-c3ccc(-n4ccnc4)cc3)nc2cc1-n1ccnc1.Cl.O	> 3	–	–	–	–	EC50 (Cavia porcellus [1]): Not Active; Ionotropic activity (Cavia porcellus [2]): inactive; Contractility (Canis familiaris [4]): > 3 mg/kg
–	–	c1ccc(Nc2ncccc2-c2nc3cc(-n4ccnc4)ccc3[nH]2)cc1	–	–	–	–	–	Ionotropic activity (Cavia porcellus [5]): inactive; EC50 (Cavia porcellus [6]): Not Active
> 50	–	c1ccc(-c2nc3cc(-n4ccnc4)ccc3[nH]2)nc1	–	170	> 3	–	–	EC50 (Cavia porcellus [9]): Not Active; ED25 (Canis familiaris [10]): 3 mg/kg
–	–	c1cc(-c2nc3c[nH]c(-n4ccnc4)nc-3n2)ccn1	–	–	–	–	–	ED50 (Canis familiaris [12]): inactive
4.7	22	Cc1[nH]c(=O)c(C#N)cc1-c1ccncc1 [MILRINONE]	1	580	0.15	2	70	–
34	20	O=C1CCC(c2ccc(Nc3ccncc3)cc2)=NN1 [SENAZODAN]	0.1	410	0.009	0.1	39	–
31	100	COc1cc([S+](C)[O-])ccc1-c1nc2cccnc2[nH]1 (stereo not drawn) [SULMAZOLE]	5	600	1	10	88	–
